Data taken from publication PMC3585837 (Drugs in R&D, 2012).
Entries after “also recorded” stand apart in the source; their conditions may differ. Where two headings read alike, the source gives them in different places. One block for each compound: values may come before it.

What was measured:
[1] = assay type: in vivo, human; settings: for AUClast test/reference geometric means ratio (GMR) / AUC∞ test/reference geometric means ratio (GMR) / Cmax test/reference geometric means ratio (GMR): fed (test) vs fasting (reference), n = 12
[2] = cited from earlier work; for Increase of the extent of systemic exposure with dose / Linearity of pharmacokinetics: once-daily 25-600 mg for 10 days
[3] = cited from earlier work
[4] = rat; cited from earlier work
[5] = tested on: dopamine-β-hydroxylase (DβH); settings: cited from earlier work
[6] = tested on: dopamine-β-hydroxylase (DβH); settings: cited from earlier work; remark: listed apart in the source
[7] = first- and second-generation DβH inhibitors; cited from earlier work
[8] = Tolerability in the food-effect study; assay type: in vivo, human
Outline: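 Randomized two-period crossover in 12 healthy men (18–45 y, BMI 19–28 kg/m2). Each received a single 200 mg oral dose (four 50 mg capsules, 240 mL water) after a high-fat, high-calorie breakfast or a 10 h fast; washout ≥14 days; confined until 72 h post-dose. Adverse events monitored throughout, recording onset, offset, severity, relatedness, action and outcome. Vital signs, physical examination, hematology and biochemistry at each admission.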

dogs = settings: cited from earlier work
Cynomolgus monkeys = settings: cited from earlier work
rats = settings: cited from earlier work
mice = settings: cited from earlier work
[9] = tested on: spontaneously hypertensive rats; settings: cited from earlier work
[10] = tested on: normotensive Wistar-Kyotos rats; settings: cited from earlier work
[11] = tested on: male cardiomyopathic hamsters (Bio TO-2 dilated strain); settings: male cardiomyopathic hamsters (Bio TO-2 dilated strain) with advanced congestive heart failure; cited from earlier work
[12] = tested on: dopamine or noradrenaline levels in the brain; settings: in contrast to peripheral tissues; cited from earlier work
[13] = 200 mg single dose, fasting condition; cited from earlier work
[14] = cited from earlier work; remark: listed apart in the source
[15] = first- and second-generation DβH inhibitors
[16] = 90% CI of GMR against the acceptance interval (80, 125)

AUClast test/reference geometric means ratio (GMR) ([1]; single oral etamicastat 200 mg): 79.41%
AUC∞ test/reference geometric means ratio (GMR) ([1]; single oral etamicastat 200 mg): 83.47%
Cmax test/reference geometric means ratio (GMR) ([1]; single oral etamicastat 200 mg): 62.42%
Structure (SMILES): CC(=O)NCCc1c[nH]c(=S)n1[C@H]1COc2c(F)cc(F)cc2C1 [BIA 5-961]
Effect of food on AUC∞, AUClast and Cmax (systemic exposure) of the metabolite ([1]; etamicastat 200 mg administered in the presence of food vs fasting): significant decrease; also recorded: decreased
Increase of the extent of systemic exposure with dose [2]: approximately dose-proportional
Linearity of pharmacokinetics [2]: linear pharmacokinetics
AUC in NAT2 rapid acetylators compared with poor acetylators [3]: markedly higher
Occurrence as metabolite of etamicastat [4]: major metabolic pathway
Activity of the metabolite [5]: inactive

Structure (SMILES): CCN(CC)C(=S)S [diethyldithiocarbamate]
Potency as DβH inhibitor [6, 15]: low potency
Selectivity for DβH [6, 15]: poor selectivity
Side effects [7]: toxic side effects

Structure (SMILES): CCN(CC)C(=S)SSC(=S)N(CC)CC [disulfiram]
Potency as DβH inhibitor [6, 15]: low potency
Selectivity for DβH [6, 15]: poor selectivity
Side effects [7]: toxic side effects

Structure (SMILES): Cl.NCCc1c[nH]c(=S)n1[C@H]1COc2c(F)cc(F)cc2C1 [etamicastat, (R)-5-(2-aminoethyl)-1-(6,8-difluorochroman-3-yl)-1,3-dihydroimidazole-2-thione hydrochloride]
Bioequivalence fed vs fasting for Cmax [1, 16]: did not fit the claim of bioequivalence; also recorded: does not fit the claim of bioequivalence
Bioequivalence fed vs fasting for extent of exposure (AUClast and AUC∞) [1, 16]: fulfilled the claim of bioequivalence; also recorded: remained within the acceptance interval; also recorded: remained unchanged
AUClast test/reference geometric means ratio (GMR) ([1]; single oral etamicastat 200 mg): 93.59%
AUC∞ test/reference geometric means ratio (GMR) ([1]; single oral etamicastat 200 mg): 96.47%
Cmax test/reference geometric means ratio (GMR) ([1]; single oral etamicastat 200 mg): 72.27%
Effect of food on tmax ([1]; fed vs fasting, Wilcoxon signed rank test): prolonged; also recorded: significantly delayed; also recorded: significantly increased
Decrease of Cmax as a result of food intake ([1]; fed vs fasting, single oral etamicastat 200 mg): 28%
Intensity of TEAEs ([8]; both periods): mild to moderate
Serious adverse events or discontinuations due to adverse events ([8]; both periods): no serious adverse events or discontinuations due to adverse events
Total number of treatment-emergent adverse events ([8]; both periods, single oral etamicastat 200 mg): six
Abnormalities in vital signs, ECG or laboratory safety tests ([8]; during the study): no clinically significant abnormality; also recorded: No clinically relevant abnormalities
Number of TEAEs ([8]; fed period (abdominal pain, asthenia, headache, intercostal pain)): four
Proportion of subjects reporting treatment-emergent adverse events ([8]; of 12 subjects, single oral etamicastat 200 mg, both periods): 33.3%
Overall tolerability ([8]; single oral 200 mg, fasting and fed periods, healthy male subjects): well tolerated
No observed adverse effect level (dogs): 5 mg/kg/day
No observed adverse effect level (Cynomolgus monkeys): 20 mg/kg/day
No observed adverse effect level (rats): 30 mg/kg/day
No observed adverse effect level (mice): 30 mg/kg/day
Heart rate [9]: did not affect
Systolic and diastolic blood pressure [9]: reduced
Heart rate ([10]; Wistar-Kyotos rats): did not affect
Systolic and diastolic blood pressure ([10]; normotensive Wistar-Kyotos rats): no changes
Survival rates [11]: increased survival rates
Effect on dopamine or noradrenaline levels in the brain [12]: does not affect
AUClast, arithmetic mean [13]: 2026 ng·h/mL
AUC∞, arithmetic mean [13]: 2230 ng·h/mL
Cmax, arithmetic mean [13]: 202 ng/mL
t1/2, arithmetic mean [13]: 19.8 h
Increase of the extent of systemic exposure with dose [2]: approximately dose-proportional
Linearity of pharmacokinetics [2]: linear pharmacokinetics
Etamicastat dose recovered in urine in the form of etamicastat and BIA 5-961 ([2]; once-daily dosing): Approximately 40%
Time to attain steady-state plasma concentrations ([2]; once-daily dosing): up to 9 days
Tolerability ([2]; orally, doses up to 600mg once daily for 10 days, male healthy volunteers): appears to be well tolerated
Effect of NAT1 phenotype on pharmacokinetics [3]: no relevant effect

Structure (SMILES): CCCCc1ccc(C(=O)O)nc1 [fusaric acid]
Potency as DβH inhibitor [6, 15]: low potency
Selectivity for DβH [6, 15]: poor selectivity
Side effects [7]: toxic side effects

Structure (SMILES): NCc1c[nH]c(=S)n1[C@H]1CCc2c(F)cc(F)cc2C1 [nepicastat]
Potency as DβH inhibitor ([6]; third-generation DβH inhibitor, compared with first and second generation): much greater potency
Crossing of the blood-brain barrier [14]: cross the blood-brain barrier
